pIC50: −log10 of the molar value. Activity calls are given as the source filed them. The calls are words filed in the database; no cut-off is given here.
Key:
518T2 [1] = assay: Binding affinity to beta-tubulin in mouse 518T2 cells measured after 1.5 hrs using Alexa Fluor 532 dye by copper-mediated click reaction based SDS PAGE analysis; format: cell-based
Method in brief: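 Competition format in 518T2 murine SCLC cells, 1 million per well in DMEM with 5% FBS. Analogs in DMSO (100 nM to 50 μM) were dispensed first and cells plated onto them. Next day alkyne probe 24 (5 μM) was added for 1.5 h at 37 °C, 5% CO2. EC50 was taken from displacement of the 50 kDa band.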

518T2 [2] = assay: Cell cycle arrest in mouse 518T2 cells assessed as increase in accumulation at G2/M-phase at 300 nM measured after 24 hrs by propidium iodide staining based flow cytometry; format: functional
Method in brief: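 518T2 murine SCLC cells were exposed for 24 h to compound (300 nM) or DMSO vehicle. Cell cycle distribution was then read by flow cytometry.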

[3] = Anticancer activity against mouse 319N1 cells assessed as reduction in cell viability measured after 72 hrs by celltiter-glo assay; format: functional, cell-based; details: 319N1, 72 h
Method in brief: (§1)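 Cells seeded in duplicate at 10,000 per well in DMEM with 5% FBS and incubated overnight. Compounds were then added as a 10-point dose response. After 72 h, viability was read by CellTiter-Glo luminescence, with the reagent diluted 1:1 in PBS/1% Triton-X. Values were normalized to DMSO-treated cells and IC50 was derived from curve fitting.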

518T2 [4] = assay: Binding affinity to beta-tubulin in mouse 518T2 cells at 0.1 to 50 uM measured after 1.5 hrs using Alexa Fluor 532 dye by copper-mediated click reaction based SDS PAGE analysis; format: cell-based; details: dose microM 0.1-50, time 1.5 hrs
Method in brief: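 Competition assay in 518T2 cells (1 million per well, DMEM with 5% FBS). Test analogs in DMSO were dispensed first at 100 nM to 50 μM and the cells plated onto them. The next day, alkyne probe (5 μM) was added for 1.5 h at 37 °C. Lysis was in 1% SDS HEPES buffer, followed by a click reaction with fluorescent azide, SDS-PAGE, and EC50 from displacement of the p50 band.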

518T2 [5] = assay: Inhibition of colony formation in mouse 518T2 cells harboring Tubb5 T238A mutant at 400 nM measured after 2 weeks by crystal violet staining based assay; format: functional, cell-based
Method in brief: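 518T2 cells were transfected with Cas9-sgRNA complexes targeting Tubb5 plus an oligonucleotide repair template encoding T238A, or a sham control. They were selected with compound at 400 nM for 2 weeks, and the plates were then stained with crystal violet to visualize resistant colonies.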

[6] = biological target: Tubulin beta-3 chain (Homo sapiens) (UniProt Q13509); assay: Binding affinity to recombinant human C-terminal His-tagged beta3-tubulin expressed in insect cells assessed as reduction in microtubule growth up to 10 uM measured up to 30 mins by microscopic analysis; details: dose microM <=10, time min <=30
Tubulin beta-3 chain (Homo sapiens), sequence (Q13509 whole entry): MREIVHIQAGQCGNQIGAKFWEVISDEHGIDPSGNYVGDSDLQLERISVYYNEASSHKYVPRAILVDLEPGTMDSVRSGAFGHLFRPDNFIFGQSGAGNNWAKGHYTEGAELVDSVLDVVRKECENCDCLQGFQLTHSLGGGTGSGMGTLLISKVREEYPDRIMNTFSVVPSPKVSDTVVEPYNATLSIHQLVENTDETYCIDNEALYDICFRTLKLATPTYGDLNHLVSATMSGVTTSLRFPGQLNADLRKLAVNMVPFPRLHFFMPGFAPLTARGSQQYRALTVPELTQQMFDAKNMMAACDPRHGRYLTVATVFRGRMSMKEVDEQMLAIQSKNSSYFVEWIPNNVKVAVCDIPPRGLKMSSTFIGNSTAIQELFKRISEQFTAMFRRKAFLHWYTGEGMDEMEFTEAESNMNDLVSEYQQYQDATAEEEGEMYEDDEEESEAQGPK
Method in brief: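 Human αβ-tubulin (TUBA1B plus TUBB3 with cleavable C-terminal His-tag) was expressed in Tni insect cells. It was purified by Ni-affinity, TEV cleavage and anion exchange, then kept in BRB80 with 50 μM GTP. Growth was measured by DIC time-lapse at 30 °C on GMPCPP seeds in 144 mM PIPES pH 6.9 buffer with 1 mM GTP and 4% DMSO, over about 30 min. Compound was tested at 1, 5 and 10 μM; growth rates were measured per microtubule over two trials.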

Bos taurus = organism: Bos taurus; assay: Binding affinity to bovine brain beta-tubulin assessed as reduction in microtubule growth at 1 uM measured up to 30 mins by microscopic analysis relative to control; parameters: scale not given: the % may be the effect or the level left; details: time min <=30
Method in brief: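 Microtubule growth from brain tubulin was imaged by time-lapse DIC microscopy at 30 °C on biotinylated GMPCPP seeds bound to neutravidin coverslips. Frames were taken every 50 ms and averaged in batches of 30; recordings ran about 30 min. Growth rates were quantified per microtubule.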

319N1 [7] = assay: Anticancer activity against mouse 319N1 clone D cells assessed as reduction in cell viability measured after 72 hrs by celltiter-glo assay; format: functional, cell-based; method in brief: as §1
319N1 [8] = assay: Anticancer activity against Msh2-deficient mouse 319N1 cells assessed as reduction in cell viability measured after 72 hrs by celltiter-glo assay; format: functional, cell-based; method in brief: as §1
319N1 [9] = assay: Anticancer activity against mouse 319N1 clone A cells assessed as reduction in cell viability measured after 72 hrs by celltiter-glo assay; format: functional, cell-based; method in brief: as §1
319N1 [10] = assay: (§2) Anticancer activity against mouse 319N1 clone C cells assessed as reduction in cell viability measured after 72 hrs by celltiter-glo assay; format: functional, cell-based; method in brief: as §1
319N1 [11] = assay: Anticancer activity against mouse 319N1 clone E cells assessed as reduction in cell viability measured after 72 hrs by celltiter-glo assay; format: functional, cell-based; method in brief: as §1
319N1 [12] = assay: Anticancer activity against mouse 319N1 clone B cells assessed as reduction in cell viability measured after 72 hrs by celltiter-glo assay; format: functional, cell-based; method in brief: as §1
[13] = as §2; format: functional, cell-based; details: 319N1, 72 h; method in brief: as §1
NCI-H128 = assay: Anticancer activity against human NCI-H128 cells assessed as reduction in cell viability measured after 72 hrs by celltiter-glo assay; format: functional, cell-based
NCI-H889 = assay: Anticancer activity against human NCI-H889 cells assessed as reduction in cell viability measured after 72 hrs by celltiter-glo assay; format: functional, cell-based
[14] = Anticancer activity against mouse 984NA cells assessed as reduction in cell viability measured after 72 hrs by celltiter-glo assay; format: functional, cell-based; method in brief: as §1
NCI-H2107 = assay: Anticancer activity against human NCI-H2107 cells assessed as reduction in cell viability measured after 72 hrs by celltiter-glo assay; format: functional, cell-based
[15] = Anticancer activity against mouse 518T2 cells assessed as reduction in cell viability measured after 72 hrs by celltiter-glo assay; format: functional, cell-based; details: 518T2, 72 h; method in brief: as §1

Compound | pIC50 [3] | beta-tubulin binding (probe competition, active/inactive) (518T2 [4]) | further results
COc1cc2c(c(OC)c1OC)-c1ccc(OC)c(=O)cc1[C@@H](NC(C)=O)CC2 | – | – | inhibition (518T2 [1]): Dose-dependent effect; Activity (518T2 [2]): Active
O=C(c1ccc(Cl)c([N+](=O)[O-])c1)N1CCN(c2cccc(Br)c2)CC1 | 6.06 | Active | –
Cc1ccc(Cl)cc1N1CCN(C(=O)c2ccc([N+](=O)[O-])c(Cl)c2)CC1 | 5.33 | – | –
Cc1ccc(Cl)cc1N1CCN(C(=O)c2ccc(Cl)cc2[N+](=O)[O-])CC1 | 4.77 | – | –
O=C(c1ccc(Cl)c([N+](=O)[O-])c1)N1CCN(c2ccccc2F)CC1 | 5.10 | – | –
O=C(c1ccc(Cl)c([N+](=O)[O-])c1)N1CCN(c2cccc(Cl)c2)CC1 | 6.16 | – | –
COc1ccc(N2CCN(C(=O)c3ccc(Cl)c([N+](=O)[O-])c3)CC2)cc1 | 4.39 | – | –
Cc1ccc(Cl)cc1N1CCN(C(=O)c2ccc(Br)c([N+](=O)[O-])c2)CC1 | 7.26 | Active | Activity (518T2 [2]): Active; inhibition (518T2 [5]): inactive; Activity [6]: inactive; Activity (Bos taurus): 80%
COc1cc([C@@H]2c3cc4c(cc3[C@@H](O[C@@H]3O[C@@H]5CO[C@@H](C)O[C@H]5[C@H](O)[C@H]3O)[C@H]3COC(=O)[C@H]23)OCO4)cc(OC)c1O | – | – | Activity (319N1 [7]): Active; Activity (319N1 [8]): Active; Activity (319N1 [9]): Active; Activity (319N1 [10]): Active; Activity (319N1 [11]): Active; Activity (319N1 [12]): Active
Cc1ccc(Cl)cc1N1CCN(C(=O)c2ccc(Cl)c([N+](=O)[O-])c2)CC1 | – | Active | pIC50 [13]: 5.83
O=C(c1ccc(Cl)c([N+](=O)[O-])c1)N1CCN(c2ccccc2)CC1 | 5.49 | Active | Activity (NCI-H128): Active; Activity (NCI-H889): Active; pIC50 [14]: 5.49; Activity (NCI-H2107): Active; pIC50 [15]: 5.49
Cc1ccc(Cl)cc1N1CCN(C(=O)c2cccc([N+](=O)[O-])c2Cl)CC1 | 4.91 | – | –
Cc1ccc(Cl)cc1N1CCN(C(=O)c2ccc(OC(F)(F)F)c([N+](=O)[O-])c2)CC1 | 7.70 | – | –
O=C(c1ccc(Cl)c([N+](=O)[O-])c1)N1CCN(c2ccc(F)cc2)CC1 | 4.68 | – | –
Cc1ccc(N2CCN(C(=O)c3ccc(Cl)c([N+](=O)[O-])c3)CC2)c(C)c1 | 5.16 | – | –
Cc1cccc(N2CCN(C(=O)c3ccc(Cl)c([N+](=O)[O-])c3)CC2)c1 | 5.85 | Active | –
